Reference: ChEMBL document CHEMBL2331322, “Synthesis and antimicrobial activity of some new benzo and naphthonitrile derivatives” (2013)
≈ marks a conversion by molar mass, not a printed value.

What was measured:
Assay type in all cases: functional
Bacillus subtilis [1] = assay: Antimicrobial activity against Bacillus subtilis at 1 mg/mL after 24 hrs by agar disc diffusion method; conditions: read-out: DIZ
Method in brief: (§1)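 Sterile 5 mm filter paper disks were impregnated with test solution in DMF (1 mg/mL) and placed on agar plates seeded with the test organism, in triplicate. Bacteria were incubated at 37 °C for 24 h and fungi for […] (so in the source). The read-out was the average inhibition zone diameter around the disks, in mm.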

Botrytis fabae [2] = assay: Antimicrobial activity against Botrytis fabae after 48 hrs by microdilution susceptibility test
Method in brief: (§2)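 MIC was determined by broth microdilution, using Müller–Hinton broth for bacteria and Sabouraud liquid medium for fungi. Stocks were made in DMF and serially diluted twofold. Wells were inoculated at 10⁶ CFU/mL and plates incubated at 36 °C for 24–48 h, with controls included. Only compounds giving agar-diffusion zones >14 mm were tested.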

Fusarium oxysporum [3] = assay: Antimicrobial activity against Fusarium oxysporum after 48 hrs by microdilution susceptibility test; method in brief: as §2
Pseudomonas aeruginosa [4] = assay: Antimicrobial activity against Pseudomonas aeruginosa after 24 hrs by microdilution susceptibility test; method in brief: as §2
Escherichia coli [5] = assay: Antimicrobial activity against Escherichia coli after 24 hrs by microdilution susceptibility test; method in brief: as §2
Bacillus subtilis [6] = assay: Antimicrobial activity against Bacillus subtilis after 24 hrs by microdilution susceptibility test; method in brief: as §2
Bacillus thuringiensis [7] = assay: Antimicrobial activity against Bacillus thuringiensis after 24 hrs by microdilution susceptibility test; method in brief: as §2
Botrytis fabae [8] = assay: Antimicrobial activity against Botrytis fabae at 1 mg/mL […] by agar disc diffusion method; conditions: read-out: DIZ
Fusarium oxysporum [9] = assay: Antimicrobial activity against Fusarium oxysporum at 1 mg/mL after 48 hrs by agar disc diffusion method; conditions: read-out: DIZ; method in brief: as §1
Pseudomonas aeruginosa [10] = assay: Antimicrobial activity against Pseudomonas aeruginosa at 1 mg/mL after 24 hrs by agar disc diffusion method; conditions: read-out: DIZ; method in brief: as §1
Escherichia coli [11] = assay: Antimicrobial activity against Escherichia coli at 1 mg/mL after 24 hrs by agar disc diffusion method; conditions: read-out: DIZ; method in brief: as §1
Bacillus thuringiensis [12] = assay: Antimicrobial activity against Bacillus thuringiensis at 1 mg/mL after 24 hrs by agar disc diffusion method; conditions: read-out: DIZ; method in brief: as §1

Row | Structure (SMILES) | zone of inhibition at 1000 µg/mL (Bacillus subtilis [1]) | MIC (Botrytis fabae [2]) | MIC (Fusarium oxysporum [3]) | MIC (Pseudomonas aeruginosa [4]) | MBC (Escherichia coli [5]) | MIC (Escherichia coli [5]) | MBC (Bacillus subtilis [6]) | MIC (Bacillus subtilis [6]) | MIC (Bacillus thuringiensis [7]) | zone of inhibition at 1000 µg/mL (Botrytis fabae [8]) | zone of inhibition at 1000 µg/mL (Fusarium oxysporum [9]) | zone of inhibition at 1000 µg/mL (Pseudomonas aeruginosa [10]) | zone of inhibition at 1000 µg/mL (Escherichia coli [11]) | zone of inhibition at 1000 µg/mL (Bacillus thuringiensis [12])
1 | N#Cc1ccccc1C(/N=N/c1ccc([N+](=O)[O-])cc1)C(N)=O (centres undefined) | 33 mm | 12.5 mg/L (≈ 40.4 µM) | 12.5 mg/L (≈ 40.4 µM) | 25 mg/L (≈ 80.8 µM) | 200 mg/L (≈ 647 µM) | 25 mg/L (≈ 80.8 µM) | 50 mg/L (≈ 162 µM) | 6.25 mg/L (≈ 20.2 µM) | 12.5 mg/L (≈ 40.4 µM) | 38 mm | 35 mm | 16 mm | 15 mm | 35 mm
2 | CCOC(=O)c1c2[nH]c(=N)c3ccccc3c2nn1-c1ccccc1 | 33 mm | 25 mg/L (≈ 75.2 µM) | 50 mg/L (≈ 150 µM) | 50 mg/L (≈ 150 µM) | 200 mg/L (≈ 602 µM) | 50 mg/L (≈ 150 µM) | 200 mg/L (≈ 602 µM) | 25 mg/L (≈ 75.2 µM) | 25 mg/L (≈ 75.2 µM) | 20 mm | 33 mm | 19 mm | 20 mm | 35 mm
3 | CCOC(=O)c1c2[nH]c(=N)c3ccccc3c2nn1-c1ccc(Cl)cc1 | 33 mm | 50 mg/L (≈ 136 µM) | 25 mg/L (≈ 68.2 µM) | 25 mg/L (≈ 68.2 µM) | 200 mg/L (≈ 545 µM) | 50 mg/L (≈ 136 µM) | 200 mg/L (≈ 545 µM) | 25 mg/L (≈ 68.2 µM) | 50 mg/L (≈ 136 µM) | 27 mm | 16 mm | 33 mm | 25 mm | 38 mm
4 | CCOC(=O)c1c2[nH]c(=N)c3ccccc3c2nn1-c1ccc(C)cc1 | 32 mm | 50 mg/L (≈ 144 µM) | 50 mg/L (≈ 144 µM) | 50 mg/L (≈ 144 µM) | 200 mg/L (≈ 577 µM) | 50 mg/L (≈ 144 µM) | 200 mg/L (≈ 577 µM) | 25 mg/L (≈ 72.2 µM) | 50 mg/L (≈ 144 µM) | 16 mm | 25 mm | 15 mm | 15 mm | 20 mm
5 | CCOC(=O)c1c2[nH]c(=N)c3ccccc3c2nn1-c1ccc(OC)cc1 | 40 mm | 50 mg/L (≈ 138 µM) | 25 mg/L (≈ 69 µM) | 50 mg/L (≈ 138 µM) | 200 mg/L (≈ 552 µM) | 50 mg/L (≈ 138 µM) | 200 mg/L (≈ 552 µM) | 50 mg/L (≈ 138 µM) | 25 mg/L (≈ 69 µM) | 19 mm | 38 mm | 20 mm | 30 mm | 37 mm
6 | CCOC(=O)c1c2[nH]c(=N)c3ccccc3c2nn1-c1ccc([N+](=O)[O-])cc1 | 38 mm | 50 mg/L (≈ 132 µM) | 25 mg/L (≈ 66.2 µM) | 50 mg/L (≈ 132 µM) | 200 mg/L (≈ 530 µM) | 50 mg/L (≈ 132 µM) | 200 mg/L (≈ 530 µM) | 25 mg/L (≈ 66.2 µM) | 25 mg/L (≈ 66.2 µM) | 20 mm | 19 mm | 16 mm | 15 mm | 37 mm
7 | N=c1[nH]c2nn(-c3ccccc3)nc2c2ccccc12 | 33 mm | 25 mg/L (≈ 95.7 µM) | 25 mg/L (≈ 95.7 µM) | 50 mg/L (≈ 191 µM) | 200 mg/L (≈ 765 µM) | 50 mg/L (≈ 191 µM) | 200 mg/L (≈ 765 µM) | 50 mg/L (≈ 191 µM) | 25 mg/L (≈ 95.7 µM) | 16 mm | 20 mm | 19 mm | 20 mm | 37 mm
8 | N#CCc1ccccc1C#N | 15 mm | 100 mg/L (≈ 703 µM) | 50 mg/L (≈ 352 µM) | 100 mg/L (≈ 703 µM) | 200 mg/L (≈ 1410 µM) | 100 mg/L (≈ 703 µM) | 200 mg/L (≈ 1410 µM) | 100 mg/L (≈ 703 µM) | 50 mg/L (≈ 352 µM) | 15 mm | 14 mm | 15 mm | 16 mm | 15 mm
9 | N#Cc1ccccc1C(C#N)/N=N/c1ccccc1 (centres undefined) | 37 mm | 12.5 mg/L (≈ 50.8 µM) | 12.5 mg/L (≈ 50.8 µM) | 12.5 mg/L (≈ 50.8 µM) | 200 mg/L (≈ 812 µM) | 25 mg/L (≈ 102 µM) | 100 mg/L (≈ 406 µM) | 12.5 mg/L (≈ 50.8 µM) | 25 mg/L (≈ 102 µM) | 40 mm | 38 mm | 30 mm | 33 mm | 30 mm
10 | N#Cc1ccccc1C(C#N)/N=N/c1ccc(Cl)cc1 (centres undefined) | 42 mm | 6.25 mg/L (≈ 22.3 µM) | 6.25 mg/L (≈ 22.3 µM) | 12.5 mg/L (≈ 44.5 µM) | 200 mg/L (≈ 712 µM) | 6.25 mg/L (≈ 22.3 µM) | 50 mg/L (≈ 178 µM) | 3.12 mg/L (≈ 11.1 µM) | 6.25 mg/L (≈ 22.3 µM) | 39 mm | 38 mm | 35 mm | 37 mm | 38 mm
11 | Cc1ccc(/N=N/C(C#N)c2ccccc2C#N)cc1 (centres undefined) | 35 mm | 25 mg/L (≈ 96 µM) | 12.5 mg/L (≈ 48 µM) | 25 mg/L (≈ 96 µM) | 200 mg/L (≈ 768 µM) | 25 mg/L (≈ 96 µM) | 100 mg/L (≈ 384 µM) | 12.5 mg/L (≈ 48 µM) | 25 mg/L (≈ 96 µM) | 35 mm | 33 mm | 16 mm | 30 mm | 33 mm
12 | COc1ccc(/N=N/C(C#N)c2ccccc2C#N)cc1 (centres undefined) | 39 mm | 12.5 mg/L (≈ 45.2 µM) | 12.5 mg/L (≈ 45.2 µM) | 25 mg/L (≈ 90.5 µM) | 50 mg/L (≈ 181 µM) | 12.5 mg/L (≈ 45.2 µM) | 100 mg/L (≈ 362 µM) | 6.25 mg/L (≈ 22.6 µM) | 12.5 mg/L (≈ 45.2 µM) | 38 mm | 37 mm | 30 mm | 35 mm | 36 mm
13 | N#Cc1ccccc1C(C#N)/N=N/c1ccc([N+](=O)[O-])cc1 (centres undefined) | 43 mm | 6.25 mg/L (≈ 21.5 µM) | 6.25 mg/L (≈ 21.5 µM) | 6.25 mg/L (≈ 21.5 µM) | 100 mg/L (≈ 343 µM) | 6.25 mg/L (≈ 21.5 µM) | 50 mg/L (≈ 172 µM) | 3.12 mg/L (≈ 10.7 µM) | 6.25 mg/L (≈ 21.5 µM) | 40 mm | 41 mm | 35 mm | 36 mm | 37 mm
14 | N#Cc1ccccc1C(/N=N/c1ccccc1)C(N)=O (centres undefined) | 37 mm | 25 mg/L (≈ 94.6 µM) | 12.5 mg/L (≈ 47.3 µM) | 25 mg/L (≈ 94.6 µM) | 200 mg/L (≈ 757 µM) | 25 mg/L (≈ 94.6 µM) | 100 mg/L (≈ 378 µM) | 12.5 mg/L (≈ 47.3 µM) | 12.5 mg/L (≈ 47.3 µM) | 15 mm | 27 mm | 31 mm | 15 mm | 37 mm
15 | N#Cc1ccccc1C(/N=N/c1ccc(Cl)cc1)C(N)=O (centres undefined) | 38 mm | 12.5 mg/L (≈ 41.8 µM) | 25 mg/L (≈ 83.7 µM) | 25 mg/L (≈ 83.7 µM) | 100 mg/L (≈ 335 µM) | 12.5 mg/L (≈ 41.8 µM) | 50 mg/L (≈ 167 µM) | 6.25 mg/L (≈ 20.9 µM) | 12.5 mg/L (≈ 41.8 µM) | 16 mm | 16 mm | 15 mm | 27 mm | 33 mm
16 | Cc1ccc(/N=N/C(C(N)=O)c2ccccc2C#N)cc1 (centres undefined) | 31 mm | 25 mg/L (≈ 89.8 µM) | 25 mg/L (≈ 89.8 µM) | 12.5 mg/L (≈ 44.9 µM) | 200 mg/L (≈ 719 µM) | 50 mg/L (≈ 180 µM) | 100 mg/L (≈ 359 µM) | 25 mg/L (≈ 89.8 µM) | 50 mg/L (≈ 180 µM) | 20 mm | 38 mm | 16 mm | 15 mm | 36 mm
17 | COc1ccc(/N=N/C(C(N)=O)c2ccccc2C#N)cc1 (centres undefined) | 32 mm | 50 mg/L (≈ 170 µM) | 25 mg/L (≈ 84.9 µM) | 25 mg/L (≈ 84.9 µM) | 100 mg/L (≈ 340 µM) | 12.5 mg/L (≈ 42.5 µM) | 100 mg/L (≈ 340 µM) | 25 mg/L (≈ 84.9 µM) | 12.5 mg/L (≈ 42.5 µM) | 26 mm | 16 mm | 32 mm | 30 mm | 19 mm
18 | CC1(C)S[C@@H]2[C@H](NC(=O)[C@H](N)c3ccccc3)C(=O)N2[C@H]1C(=O)O [AMPICILLIN] | 40 mm | – | – | – | 25 mg/L (≈ 71.5 µM) | 6.25 mg/L (≈ 17.9 µM) | 50 mg/L (≈ 143 µM) | 3.12 mg/L (≈ 8.94 µM) | – | – | – | – | 38 mm | –
19 | CC(=O)OCC1=C(C(=O)O)N2C(=O)[C@@H](NC(=O)Cc3cccs3)[C@H]2SC1 [CEPHALOTHIN] | 36 mm | – | – | 6.25 mg/L (≈ 15.8 µM) | – | 6.25 mg/L (≈ 15.8 µM) | – | 6.25 mg/L (≈ 15.8 µM) | 6.25 mg/L (≈ 15.8 µM) | – | – | 37 mm | 38 mm | 37 mm
20 | O=C(N[C@H](CO)[C@H](O)c1ccc([N+](=O)[O-])cc1)C(Cl)Cl [CHLORAMPHENICOL] | 44 mm | – | – | 6.25 mg/L (≈ 19.3 µM) | – | 6.25 mg/L (≈ 19.3 µM) | – | 3.12 mg/L (≈ 9.67 µM) | 3.12 mg/L (≈ 9.67 µM) | – | – | 38 mm | 37 mm | 44 mm
21 | C[C@@H]1C[C@@H]([C@H](O)CC2CC(=O)NC(=O)C2)C(=O)[C@@H](C)C1 [CYCLOHEXIMIDE] | – | 3.12 mg/L (≈ 11.1 µM) | 3.12 mg/L (≈ 11.1 µM) | – | – | – | – | – | – | 42 mm | 43 mm | – | – | –
